Laboratory results as given in ChEMBL document CHEMBL1155415, “Synthesis, characterization, and in vitro antimicrobial activities of 5-alkenyl/hydroxyalkenyl-2-phenylamine-1,3,4-oxadiazoles and thiadiazoles” (2010).
≈ marks a conversion by molar mass, not a printed value.

Experiments:
Format in all cases: functional
[1] = test system: Pseudomonas aeruginosa; assay: Antibacterial activity against Pseudomonas aeruginosa ATCC 27853 after 18 to 24 hrs
[2] = test system: Aspergillus fumigatus; assay: Ratio of MFC to MIC for Aspergillus fumigatus
Procedure, shortened: (§1)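 MFC: 0.1 ml from each MIC tube was spread on agar and colonies were counted after 48 h at 35 °C. MFC is the lowest concentration killing 99.9% of the inoculum. The MFC/MIC ratio was then calculated to classify activity as fungistatic or fungicidal.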

[3] = test system: Candida albicans; assay: Ratio of MFC to MIC for Candida albicans; procedure, shortened: as §1
[4] = test system: Escherichia coli; assay: Antibacterial activity against Escherichia coli ATCC 25922 after 18 to 24 hrs
[5] = test system: Staphylococcus aureus; assay: Antibacterial activity against Staphylococcus aureus ATCC 25923 after 24 hrs by disc diffusion method
Procedure, shortened: (§2)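 Agar disc diffusion. A standard inoculum of […] c.f.u./ml (0.5 McFarland) was spread evenly on agar. 6 mm Whatman no. 1 paper discs, dry-heat sterilized (140 °C, 1 h), were soaked in test compound and placed on nutrient agar. Plates were inverted and incubated 24 h at 37 °C. Read-out: diameter of the inhibition zone.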

[6] = test system: Trichophyton mentagrophytes; assay: Antifungal activity against Trichophyton mentagrophytes after 48 hrs by disk diffusion method
Procedure, shortened: (§3)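 Agar well diffusion with compounds in DMSO. The dish was lawned with a saline spore suspension, excess decanted, and dried 1 h at 37 °C. Wells were punched. Read-out: inhibition zone in mm. Griseofulvin served as standard and DMSO as negative control.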

[7] = test system: Candida albicans; assay: Antifungal activity against Candida albicans after 48 hrs by two fold dilution technique
Procedure, shortened: (§4)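 Broth MIC. Broth with log two-fold serial dilutions of compound was inoculated with about 1.6 × 10⁴–6 × 10⁴ c.f.u./ml of fungus and incubated 48 h at 35 °C. MIC is the lowest concentration arresting fungal growth.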

[8] = test system: Streptococcus pyogenes; assay: Antibacterial activity against Streptococcus pyogenes after 24 hrs by two fold dilution technique
Procedure, shortened: (§5)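 Broth dilution MIC. Nutrient broth held log two-fold serial dilutions of compound and was inoculated with about 5 × 10⁵ c.f.u./ml of actively dividing bacteria. Incubation was 24 h at 37 °C, with growth checked visually and spectrophotometrically. MIC is the lowest concentration arresting growth.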

[9] = test system: Talaromyces marneffei; assay: Antifungal activity against Penicillium marneffei after 48 hrs by disk diffusion method; procedure, shortened: as §3
[10] = test system: Klebsiella pneumoniae; assay: Antibacterial activity against Klebsiella pneumoniae after 24 hrs by disc diffusion method; procedure, shortened: as §2
[11] = test system: Talaromyces marneffei; assay: Ratio of MFC to MIC for Penicillium marneffei; procedure, shortened: as §1
[12] = test system: Candida albicans; assay: Antifungal activity against Candida albicans after 48 hrs by disk diffusion method; procedure, shortened: as §3
[13] = test system: Staphylococcus aureus; assay: Antibacterial activity against Staphylococcus aureus ATCC 25923 after 24 hrs by two fold dilution technique; conditions: ATCC 25923, 24 h; procedure, shortened: as §5
[14] = test system: Escherichia coli; assay: Antibacterial activity against Escherichia coli ATCC 25922 after 24 hrs by two fold dilution technique; conditions: ATCC 25922, 24 h; procedure, shortened: as §5
[15] = test system: Trichophyton mentagrophytes; assay: Antifungal activity against Trichophyton mentagrophytes after 48 hrs by two fold dilution technique; procedure, shortened: as §4
[16] = test system: Trichophyton mentagrophytes; assay: Ratio of MFC to MIC for Trichophyton mentagrophytes; procedure, shortened: as §1
[17] = test system: Klebsiella pneumoniae; assay: Antibacterial activity against Klebsiella pneumoniae after 24 hrs by two fold dilution technique; procedure, shortened: as §5
[18] = test system: Streptococcus pyogenes; assay: Antibacterial activity against Streptococcus pyogenes after 24 hrs by disc diffusion method; procedure, shortened: as §2
[19] = test system: Escherichia coli; assay: Antibacterial activity against Escherichia coli ATCC 25922 after 24 hrs by disc diffusion method; procedure, shortened: as §2
[20] = test system: Pseudomonas aeruginosa; assay: Antibacterial activity against Pseudomonas aeruginosa ATCC 27853 after 24 hrs by two fold dilution technique; conditions: ATCC 27853, 24 h; procedure, shortened: as §5
[21] = test system: Klebsiella pneumoniae; assay: Antibacterial activity against Klebsiella pneumoniae after 18 to 24 hrs
[22] = test system: Talaromyces marneffei; assay: Antifungal activity against Penicillium marneffei after 48 hrs by two fold dilution technique; procedure, shortened: as §4
[23] = test system: Streptococcus pyogenes; assay: Antibacterial activity against Streptococcus pyogenes after 18 to 24 hrs
[24] = test system: Aspergillus fumigatus; assay: Antifungal activity against Aspergillus fumigatus after 48 hrs by two fold dilution technique; procedure, shortened: as §4
[25] = test system: Staphylococcus aureus; assay: Antibacterial activity against Staphylococcus aureus ATCC 25923 after 18 to 24 hrs
[26] = test system: Pseudomonas aeruginosa; assay: Antibacterial activity against Pseudomonas aeruginosa ATCC 27853 after 24 hrs by disc diffusion method; procedure, shortened: as §2
[27] = test system: Aspergillus fumigatus; assay: Antifungal activity against Aspergillus fumigatus after 48 hrs by disk diffusion method; procedure, shortened: as §3

CCCCC/C=C\CC[C@H](O)CCCCCCCc1nnc(Nc2ccccc2)o1
MBC [1]: 50 µg/mL (≈ 121 µM) | Ratio [2]: 2 | Ratio [3]: 2 | MBC [4]: 25 µg/mL (≈ 60.4 µM) | diameter of the inhibition zone (DIZ) [5]: 21.1 mm | diameter of the inhibition zone (DIZ) [6]: 18.7 mm | MFC [7]: 25 µg/mL (≈ 60.4 µM) | MIC [7]: 12.5 µg/mL (≈ 30.2 µM) | MIC [8]: 6.25 µg/mL (≈ 15.1 µM) | diameter of the inhibition zone (DIZ) [9]: 16.3 mm | diameter of the inhibition zone (DIZ) [10]: 20.2 mm | Ratio [11]: 4 | diameter of the inhibition zone (DIZ) [12]: 23.2 mm | MIC [13]: 12.5 µg/mL (≈ 30.2 µM) | MIC [14]: 6.25 µg/mL (≈ 15.1 µM) | MFC [15]: 50 µg/mL (≈ 121 µM) | MIC [15]: 25 µg/mL (≈ 60.4 µM) | Ratio [16]: 2 | MIC [17]: 6.25 µg/mL (≈ 15.1 µM) | diameter of the inhibition zone (DIZ) [18]: 20.1 mm | diameter of the inhibition zone (DIZ) [19]: 21.6 mm | MIC [20]: 6.25 µg/mL (≈ 15.1 µM) | MBC [21]: 25 µg/mL (≈ 60.4 µM) | MFC [22]: 100 µg/mL (≈ 242 µM) | MIC [22]: 25 µg/mL (≈ 60.4 µM) | MBC [23]: 25 µg/mL (≈ 60.4 µM) | MFC [24]: 50 µg/mL (≈ 121 µM) | MIC [24]: 25 µg/mL (≈ 60.4 µM) | MBC [25]: 12.5 µg/mL (≈ 30.2 µM) | diameter of the inhibition zone (DIZ) [26]: 19.4 mm | diameter of the inhibition zone (DIZ) [27]: 21.6 mm

C=CCCCCCCCCc1nnc(Nc2ccccc2)o1
MBC [1]: 50 µg/mL (≈ 167 µM) | Ratio [2]: 4 | Ratio [3]: 2 | MBC [4]: 50 µg/mL (≈ 167 µM) | diameter of the inhibition zone (DIZ) [5]: 17.7 mm | diameter of the inhibition zone (DIZ) [6]: 16.9 mm | MFC [7]: 50 µg/mL (≈ 167 µM) | MIC [7]: 25 µg/mL (≈ 83.5 µM) | MIC [8]: 12.5 µg/mL (≈ 41.7 µM) | diameter of the inhibition zone (DIZ) [9]: 15.2 mm | diameter of the inhibition zone (DIZ) [10]: 16.8 mm | Ratio [11]: 2 | diameter of the inhibition zone (DIZ) [12]: 24.2 mm | MIC [13]: 6.25 µg/mL (≈ 20.9 µM) | MIC [14]: 12.5 µg/mL (≈ 41.7 µM) | MFC [15]: 50 µg/mL (≈ 167 µM) | MIC [15]: 12.5 µg/mL (≈ 41.7 µM) | Ratio [16]: 4 | MIC [17]: 12.5 µg/mL (≈ 41.7 µM) | diameter of the inhibition zone (DIZ) [18]: 18 mm | diameter of the inhibition zone (DIZ) [19]: 19.8 mm | MIC [20]: 12.5 µg/mL (≈ 41.7 µM) | MBC [21]: 25 µg/mL (≈ 83.5 µM) | MFC [22]: 25 µg/mL (≈ 83.5 µM) | MIC [22]: 12.5 µg/mL (≈ 41.7 µM) | MBC [23]: 50 µg/mL (≈ 167 µM) | MFC [24]: 100 µg/mL (≈ 334 µM) | MIC [24]: 25 µg/mL (≈ 83.5 µM) | MBC [25]: 25 µg/mL (≈ 83.5 µM) | diameter of the inhibition zone (DIZ) [26]: 17.3 mm | diameter of the inhibition zone (DIZ) [27]: 20.8 mm

COC1=CC(=O)C[C@@H](C)[C@]12Oc1c(Cl)c(OC)cc(OC)c1C2=O [GRISEOFULVIN]
Ratio [2]: 2 | Ratio [3]: 2 | diameter of the inhibition zone (DIZ) [6]: 24 mm | MFC [7]: 12.5 µg/mL (≈ 35.4 µM) | MIC [7]: 6.25 µg/mL (≈ 17.7 µM) | diameter of the inhibition zone (DIZ) [9]: 20 mm | Ratio [11]: 2 | diameter of the inhibition zone (DIZ) [12]: 30 mm | MFC [15]: 12.5 µg/mL (≈ 35.4 µM) | MIC [15]: 6.25 µg/mL (≈ 17.7 µM) | Ratio [16]: 2 | MFC [22]: 12.5 µg/mL (≈ 35.4 µM) | MIC [22]: 6.25 µg/mL (≈ 17.7 µM) | MFC [24]: 12.5 µg/mL (≈ 35.4 µM) | MIC [24]: 6.25 µg/mL (≈ 17.7 µM) | diameter of the inhibition zone (DIZ) [27]: 27 mm
